Bioassay records deposited in PubChem BioAssay by Johns Hopkins Ion Channel Center.
Rows were chosen to be rich in hits. Some 3.8% of all compounds tested hit in one or more screens of this group.
hERG protect: hERG (human) protection from proarrhythmic block; activation (rescue from dofetilide block), less the hit threshold, % at 10 µM; CHO-hERG, FluxOR thallium flux, dofetilide IC70 present; Q12809; AID 1511; 310,000 compounds, 0.51% hits;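 active = activation above the mean of controls blocked by dofetilide plus 5 SD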;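 note: thallium influx through hERG after potassium depolarization seen as dye fluorescence rise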
Target sequence (Q12809 whole entry, looked up): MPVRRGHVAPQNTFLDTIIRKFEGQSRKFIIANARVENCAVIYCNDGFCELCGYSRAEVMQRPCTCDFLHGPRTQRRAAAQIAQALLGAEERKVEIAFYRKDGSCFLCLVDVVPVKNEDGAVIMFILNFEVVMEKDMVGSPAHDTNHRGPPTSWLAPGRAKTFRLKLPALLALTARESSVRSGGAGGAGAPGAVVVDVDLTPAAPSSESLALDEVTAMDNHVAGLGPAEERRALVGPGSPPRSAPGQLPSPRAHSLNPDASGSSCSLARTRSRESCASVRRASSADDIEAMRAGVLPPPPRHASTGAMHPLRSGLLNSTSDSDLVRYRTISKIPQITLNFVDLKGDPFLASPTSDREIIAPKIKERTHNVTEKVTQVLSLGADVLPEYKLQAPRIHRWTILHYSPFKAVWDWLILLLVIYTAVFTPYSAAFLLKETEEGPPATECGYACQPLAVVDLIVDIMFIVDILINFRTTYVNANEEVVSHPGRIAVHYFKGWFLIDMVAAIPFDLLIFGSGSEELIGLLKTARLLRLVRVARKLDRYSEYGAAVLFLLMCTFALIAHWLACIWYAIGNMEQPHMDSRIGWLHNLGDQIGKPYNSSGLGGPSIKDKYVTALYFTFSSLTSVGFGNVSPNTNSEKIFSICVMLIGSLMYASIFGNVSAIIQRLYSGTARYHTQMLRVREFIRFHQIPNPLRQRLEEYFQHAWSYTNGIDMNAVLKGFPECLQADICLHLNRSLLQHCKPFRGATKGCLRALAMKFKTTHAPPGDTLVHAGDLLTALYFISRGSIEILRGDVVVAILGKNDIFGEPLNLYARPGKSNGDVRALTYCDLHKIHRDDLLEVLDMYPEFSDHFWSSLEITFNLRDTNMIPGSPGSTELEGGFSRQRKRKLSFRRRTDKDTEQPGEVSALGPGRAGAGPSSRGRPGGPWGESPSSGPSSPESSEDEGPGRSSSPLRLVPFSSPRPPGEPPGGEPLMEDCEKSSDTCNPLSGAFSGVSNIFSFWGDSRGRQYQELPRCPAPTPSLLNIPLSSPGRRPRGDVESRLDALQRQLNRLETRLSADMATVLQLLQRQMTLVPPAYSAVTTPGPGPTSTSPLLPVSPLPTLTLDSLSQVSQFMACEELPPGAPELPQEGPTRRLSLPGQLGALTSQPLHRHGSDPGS
Kir21 block: inhibitors of mouse Kir2.1 inward-rectifier potassium channel; P35561; HEK293-Kir2.1, FluxOR thallium flux fluorescence; hits give low values; B-score at 10 µM; 310,000 compounds, 0.85% hits;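 active = fluorescence ratio B-score at or below minus 3 SD of library scores, with starting-brightness B-score within 2 SD, cut at about -4.2 in these data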;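 note: channel flux triggered by added potassium and thallium sulfate stimulus; B-score of peak minus minimum fluorescence over baseline after thallium stimulus; more negative B-score means stronger Kir2.1 block with less thallium influx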
KCNK3 inh: human KCNK3 channel inhibition, primary screen; O14649; CHO-KCNK3 thallium flux, FluxOR fluorescence; hits give low values; B-score at 10 µM; 340,000 compounds, 0.84% hits;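 active = B-score under library mean minus 4 SD, starting fluorescence ratio at most library mean plus 5 SD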;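 note: more negative B-score means stronger inhibition of thallium flux through KCNK3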
KCNQ1 act: potentiates or activates the human KCNQ1 potassium channel; P51787; CHO-K1 KCNQ1, thallium flux FluxOR fluorescence; hits give high values; B-score at 10 µM; 310,000 compounds, 0.35% hits;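 active = fluorescence ratio B-score, a plate-corrected score, at least three library SD, with initial intensity B-score within 5 SD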
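Medium – assay buffer, equal DMSO in all wells · Material – CHO-K1 cell line with stable KCNQ1 potassium channel expression · Signal – kinetic FluxOR thallium fluorescence, 10-s 1-Hz baseline, 110-s post-stimulus read · Compound – single concentration per compound, DMSO matched to controls · Schedule – 37 °C overnight plating, 90-min dark dye load, 20-min compound pretreatment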
KCNK9 inh: blocks the human KCNK9 two-pore domain potassium channel; 310,000 compounds, 1.2% hits; HEK293 KCNK9, FluxOR thallium flux fluorescence; hits give low values; Q9NPC2; B-score at 10 µM; AID 488922;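 active = ratio B-score over 3 SD below the library mean, with starting fluorescence within 5 SD of its mean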;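 note: negative B-score means less thallium flux so channel inhibition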
KCNQ1 inh: human KCNQ1 channel inhibition; P51787; CHO-K1 KCNQ1, FluxOR thallium flux fluorescence; hits give high values; B-score at 10 µM; 310,000 compounds, 1.3% hits;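 active = compounds whose thallium flux B-score, printed positive for inhibition, exceeds three library SD while starting fluorescence stays within three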;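 note: channel opened by potassium depolarization with thallium stimulus after 20 min compound exposure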
KCNQ1 block val: human KCNQ1 channel inhibition, validation assay; inhibition, % at 10 µM; KCNQ1 cell line, FluxOR thallium flux fluorescence; shares compounds with KCNQ1 inh; 1,600 compounds, 93% hits;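 active = primary screen active, with duplicate mean exceeding buffer control mean plus 3 SD of buffer wells, cut at about 28% in these data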;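 note: 0% = buffer control ratio and 100% = XE991 inhibitor control ratio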
CHO Tl flux: KCNQ1 inhibitor counter-screen hit in parental CHO cells; shares compounds with KCNQ1 inh; parental CHO-K1, FluxOR thallium flux fluorescence ratio; hits give low values; zero means no signal rise above baseline; fluorescence ratio (Tl flux) at 10 µM; 1,600 compounds, 21% hits; AID 588366;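 active = mean of duplicate thallium-flux fluorescence ratios in parental host cells more than 5 SD below the buffer control mean, cut at about 0.38 in these data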;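 note: ratio is peak minus minimum fluorescence divided by baseline fluorescence; actives read low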
KCNQ1 APC inh: human KCNQ1 inhibition validated by electrophysiology; shares compounds with KCNQ1 inh; KCNQ1-CHO cells, automated patch clamp current; calls only at 10 µM; 490 compounds, 20% hits;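 active = KCNQ1 current drop exceeding 3 SD of negative control wells, seen in both duplicate runs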;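 note: steady state current during a 2 s step from -80 to +40 mV; negative values mean current inhibition and positive values mean potentiation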
KCNQ2 spec: rat KCNQ2 inhibition in KCNQ1 inhibitor specificity screen | shares compounds with KCNQ1 inh | KCNQ2 cells, FluxOR thallium flux fluorescence | inhibition, % at 10 µM | 1,600 compounds, 71% hits | AID 651746;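 active = mean percent inhibition of the KCNQ2 thallium signal more than 5 SD above the buffer-only control wells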;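 note: KCNQ2 expressed in CHO cells; 0% = buffer control wells and 100% = XE-991 inhibitor control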
KCNQ1 KCNE1 spec: selectivity of KCNQ1 inhibitors: inhibition of human KCNQ1/KCNE1 channel. shares compounds with KCNQ1 inh. KCNQ1/KCNE1 cells, FluxOR thallium flux fluorescence. inhibition, % at 10 µM. 1,600 compounds, 77% hits;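 active = mean percent inhibition of duplicate wells above the buffer-only control mean plus 3 SD of those controls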;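 note: 0% = buffer only wells and 100% = XE-991 inhibitor control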
KCNK9 inh conf: human KCNK9 inhibitor confirmation; 4,900 compounds, 43% hits; HEK293 KCNK9 cells, FluxOR thallium flux fluorescence; inhibition, % at 10 µM; shares compounds with KCNK9 inh;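 active = thallium signal inhibited by more than 5 SD of the compound-free buffer control wells, on both duplicate plates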;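 note: 0% = assay buffer control wells without compound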
Kir2-1 spec: tests whether KCNK9 modulators also affect mouse Kir2.1; inhibition, % at 10 µM; 4,900 compounds, 4% hits; shares compounds with KCNK9 inh; Kir2.1 cells, FluxOR thallium flux fluorescence;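 active = thallium signal drop more than 5 SD beyond the mean of the no-compound control wells, seen in both duplicate plates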;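 note: signal is fluorescence rise after thallium addition divided by baseline fluorescence; plate controls were assay buffer only for no effect and full block by chlorpromazine control for full effect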
HEK293 Tl ctr: second check of KCNK9 modulator effects in non-induced HEK293 cells. shares compounds with KCNK9 inh. FluxOR thallium flux. inhibition, % at 10 µM. 4,900 compounds, 40% hits;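 active = thallium signal drop beyond 5 SD of the untreated control mean, on both duplicate plates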;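 note: plate controls were buffer only IC0 wells for no effect and SID17386958 at its maximal inhibitory level for full effect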
KCNK3 confirm: confirmation of human KCNK3 two-pore domain potassium channel inhibitors. 2,400 compounds, 99% hits. shares compounds with KCNK3 inh. ratio percent of control, % at 10 µM. CHO-KCNK3 thallium flux, FluxOR fluorescence; 0% buffer, 100% carvedilol maximal block;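 active = ratio percent of control, averaged over triplicates, above buffer control mean plus 5 SD, cut at about 64% in these data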;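 note: ratio is the fluorescence rise from min to max over baseline after thallium stimulus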
KCNK3 noninduced: activity in cells without induced KCNK3 expression; shares compounds with KCNK3 inh; non-induced KCNK3 parental cells, FluxOR thallium flux; hits give low values; thallium flux ratio (lower = more inhibition) at 10 µM; 2,400 compounds, 40% hits;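 active = thallium flux ratio, averaged over three wells, more than 5 SD below the buffer control mean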;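 note: host cells are CHO cells without KCNK3 induction; ratio is peak minus trough fluorescence over baseline then normalized to buffer controls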
An asterisk follows results filed as active; i = inactive; . = not tested or not shown; + = active, no number.

SMILES | hERG protect | Kir21 block | KCNK3 inh | KCNQ1 act | KCNK9 inh | KCNQ1 inh | KCNQ1 block val | CHO Tl flux | KCNQ2 spec | KCNQ1 KCNE1 spec | KCNK9 inh conf | Kir2-1 spec | HEK293 Tl ctr | KCNK3 confirm | KCNK3 noninduced | others
Cc1cc(C)nc(NC(=NCCc2c[nH]c3ccccc23)NC(=O)Nc2ccccc2)n1 | 0 | 0.03 | i | i | i | 7* | 134* | 0.38* | 87%* | 199%* | i | i | i | . | .
CN(C)S(=O)(=O)c1cccc(COC(=O)c2ccc(Cl)cc2O)c1 | -24 | 1.4 | -9.5* | i | -8.3* | 7* | 121* | 0.43 | 96%* | 117%* | 50%* | i | 26%* | 131* | i | KCNQ1 APC inh=i
Cc1nc(N)nc(N)c1-c1ccc(Cl)c(Cl)c1 | . | . | i | . | . | . | . | . | . | . | . | . | . | . | .
O=C(CNCc1ccccc1Cl)Nc1ccccc1N1CCCCC1 | -35 | -0.36 | -8.9* | i | i | 7* | 96* | 0.4 | 115%* | 109%* | . | . | . | 114* | 0.15* | KCNQ1 APC inh=+
CN(C)CCCN1c2ccccc2Sc2ccc3ccccc3c21 | . | . | i | . | . | . | . | . | . | . | . | . | . | . | .
CC12CCC(=O)N1C(C(=O)NNC(=O)c1cccc(Cl)c1)CS2 (stereo not given) | -12 | -0.02 | i | i | i | i | . | . | . | . | . | . | . | . | .
O=C(O)c1ccc(NC2(C(=O)O)CCCC2)cc1 | . | . | i | . | . | . | . | . | . | . | . | . | . | . | .
COc1ccc2cc(C(=O)C3CCCN(C(=O)c4cnn(C(C)C)c4)C3)ccc2c1 (stereo not given) | -9 | -0.95 | i | i | i | i | . | . | . | . | i | i | i | . | .
CN(CC(=O)NCc1ccc(F)cc1)CC(=O)Nc1ccc(Cl)c(C(F)(F)F)c1 | -17 | 0.28 | -11* | i | i | 8* | 104* | 0.45 | 87%* | 62%* | . | . | . | 113* | i | KCNQ1 APC inh=+
CC1(C)Cc2cccc(OCC(=O)OCC(=O)c3ccccc3)c2O1 | . | . | i | . | . | . | . | . | . | . | . | . | . | . | .
Cc1nnc(-c2ccc(N3CCCCCC3)c([N+](=O)[O-])c2)o1 | -1 | -0.14 | i | i | i | i | . | . | . | . | . | . | . | . | .
Cc1ccc(C(=O)N/N=C/c2cccc(OC(=O)/C=C/c3ccco3)c2)cn1 | -11 | 2.3 | i | i | i | i | . | . | . | . | . | . | . | . | .
FC(F)Sc1ccc(NC(=S)NC2CCCCC2)cc1 | -20 | 0.78 | -10* | i | i | 10* | 78* | 0.53 | i | 36%* | . | . | . | 104* | i
Cc1ccccc1C(=O)Oc1cccc(Nc2ncnc3ccccc23)c1 | -32 | -0.56 | -8.8* | i | -7.2* | 11* | 152* | 0.29* | 121%* | + | . | . | . | 132* | 0.15*
CCn1cc(C2=NC(C)(C)CO2)c2ccccc21 | -8 | 0.27 | i | i | i | i | . | . | . | . | i | i | i | . | .
CCCN1CCc2c(sc(NC(=O)c3ccc(S(=O)(=O)N(C)c4ccccc4)cc3)c2C(=O)NC)C1 | -30 | -0.14 | -9* | i | i | 15* | 144* | 0.28* | i | + | . | . | . | 171* | 0.055*
Cc1cccc(C)c1OC1(c2ccccc2)OC(=O)c2ccccc21 (stereo not given) | -16 | 0.69 | i | i | -19* | 9* | 106* | 0.42 | 98%* | 138%* | 55%* | 32%* | 44%* | . | . | KCNQ1 APC inh=i
CCCCNC(=S)Nc1ccc(Oc2ccccc2)cc1 | -22 | -0.6 | -9.7* | i | -7.5* | 6* | 39* | 0.54 | i | 68%* | . | . | . | 96* | i
COc1cccc(-c2nc(NC3CCCC3)c3ccccc3n2)c1O | -8 | -1.4 | -13* | i | i | 9* | 140* | 0.32* | 126%* | 98%* | . | . | . | 133* | i
CN(CC(=O)Nc1cccc(S(=O)(=O)N2CCOCC2)c1)CC(=O)Nc1ccc(Cl)c(C(F)(F)F)c1 | -27 | -0.39 | -11* | i | i | 8* | 118* | 0.43 | 93%* | 54%* | . | . | . | 120* | 0.14* | KCNQ1 APC inh=i
CCN1C(=S)N[C@@H](c2cccc(F)c2)C(C(=O)OC)=C1C | -9 | -1.8 | i | i | i | i | . | . | . | . | . | . | . | . | .
Cc1ccc(NC(=S)Nc2cccnc2)c(S(=O)(=O)N2CCCCC2)c1 | -23 | -0.57 | -12* | i | i | 13* | 97* | 0.51 | i | 68%* | . | . | . | 110* | i | KCNQ1 APC inh=i
O=C(NC12CC3CC(CC(C3)C1)C2)c1cccc(OC(F)F)c1 | -5 | 1.1 | i | i | i | i | . | . | . | . | . | . | . | . | .
COc1ccccc1NC(=O)c1cc2cc(Br)ccc2cc1O | -22 | 1.7 | -8.8* | i | i | 9* | 126* | 0.45 | 97%* | 107%* | . | . | . | 135* | 0.11* | KCNQ1 APC inh=i
